High-throughput results (PubChem)
Hits are enriched below; roughly 7.6% of the tested compounds scored in any of these assays.
D1 allo mod: D1 CRE-luciferase signal change, two-sided – cell-based, HEK293 D1, dopamine EC30, D1 allosteric modulator project, primary screen. B-score at 10 µM. dopamine EC30 potentiation; actives deviate in either direction. 58,000 compounds, 5.9% hits. AID 641, 2007;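 active means luminescence count or its row- and column-corrected plate score outside the 99.7% band of the plate's sample wells, on either side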
Target sequence (P21728 whole entry, looked up): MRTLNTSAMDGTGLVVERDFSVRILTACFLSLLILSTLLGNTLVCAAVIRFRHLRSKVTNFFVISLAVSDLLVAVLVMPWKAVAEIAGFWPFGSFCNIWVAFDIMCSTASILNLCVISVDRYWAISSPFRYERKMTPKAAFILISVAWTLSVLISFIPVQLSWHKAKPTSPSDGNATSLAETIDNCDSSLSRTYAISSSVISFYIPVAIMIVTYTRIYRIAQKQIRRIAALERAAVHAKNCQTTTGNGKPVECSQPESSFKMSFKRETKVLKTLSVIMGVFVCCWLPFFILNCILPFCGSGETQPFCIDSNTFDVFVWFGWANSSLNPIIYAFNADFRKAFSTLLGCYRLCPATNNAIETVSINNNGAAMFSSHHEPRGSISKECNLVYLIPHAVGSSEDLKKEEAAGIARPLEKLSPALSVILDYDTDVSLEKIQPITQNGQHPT
Jurkat tox 60K: cytotoxicity toward Jurkat T cells, primary screen, cytotoxicity control, cell-based, Jurkat E6.1, 60K MLSMR library; Jurkat E6.1 viability, ATP luminescence, 48 h; inhibition, % at 4 µM; 56,000 compounds, 1.2% hits;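 active means inhibition above the mean inhibition of all tested compounds plus 3 SD, cut at about 28% in these data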
M1 antag: antagonists of rat M1 muscarinic receptor; CHO-M1 cells, Fluo-4 calcium, ACh EC80 antagonist mode; hits give low values; B-score at 10 µM; 64,000 compounds, 3.4% hits;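 active means calcium fluorescence response, raw or row-and-column corrected B-score, differing from the plate sample mean either way at a set confidence level, mostly lower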
M1 ag: M1 muscarinic receptor agonists, primary screen, CHO-M1 cells, Fluo-4 calcium, agonist mode | Muscarinic acetylcholine receptor M1 | 64,000 compounds, 3% hits | B-score at 10 µM | Fluo-4 calcium fluorescence; hits give high values;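 active means fluorescence rise, raw or as B-score row- and column-corrected plate score, outside the 99.7% band of its plate's samples, either direction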
DAT uptake mod: changed hDAT dopamine uptake under cocaine IC80, either direction, primary screen, cocaine antagonist project, cell-based, LLC-PK1 hDAT, [14C]-dopamine uptake, MLSMR | B-score at 10 µM | Sodium-dependent dopamine transporter (Homo sapiens), Q01959 | 110,000 compounds, 1.3% hits | LLC-PK1 hDAT cells, [14C]-dopamine uptake with cocaine IC80; actives deviate in either direction | AID 449768, 2010;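 active means Z score or B-score, a plate-position-corrected score, falls beyond the plate's 99.7% confidence bounds, in either direction; inactive means both scores lie inside the 99.7% bounds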
HEK293 NFkB inh: inhibitors of PMA/ionomycin-induced NF-kB reporter, primary screen, antigen receptor NF-kB inhibitor project, cell-based, HEK-293 luciferase reporter, luminescence; HEK-293 NF-kB luciferase reporter; inhibition, % at 3 µM; 62,000 compounds, 0.21% hits; AID 465, 2006;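 active means inhibition above the mean of all tested compounds plus 3 SD, cut at about 40% in these data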
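System – HEK-293 cells with stable firefly luciferase reporter driven by four HIV NF-kB elements · Doses – one dose, 3 µM · Schedule – 1 h compound pre-incubation, 16 h PMA/ionomycin at 37 °C · Technique – luminescence from luciferase substrate reagent · Measure – percent inhibition normalized per plate to DMSO and reference-inhibitor controls · Replicates – tested once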
M1 antag conf: rat M1 muscarinic receptor antagonists, confirmation, CHO cells, Fluo-4 calcium, duplicate. 1,700 compounds, 43% hits. ACh EC80 antagonism; hits give low values. shares compounds with M1 antag. calcium response (max-min fluorescence) at 10 µM;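 active means calcium response below the same-plate mean of wells given acetylcholine alone at its 80%-effect dose, minus 3 SD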
mGluR4 antag: human mGluR4 response to M1 antagonist hits, M1 allosteric modulator project, cell-based, antagonist mode, secondary assay 1; shares compounds with M1 antag; CHO-mGluR4 calcium flux, Fluo-4 fluorescence, glutamate EC80; hits give low values; fluorescence response (max-min) at 10 µM; 1,700 compounds, 0.9% hits; AID 678, 2007;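 active means fluorescence response below the plate's average for near-maximal glutamate wells, less 3 SD of those wells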;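 further: raw unnormalized fluorescence span taken in the window right after glutamate addition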
Each line names hits and unclear results; the compound was inactive in the other large screens (follow-up assays come after a bar, where shown).

CC(C)C(O)(C#CCN1CCCC1)c1ccccc1 (stereo not drawn)	none (no result: D1 allo mod, Jurkat tox 60K, M1 antag, M1 ag, HEK293 NFkB inh)
CC1CCN(C(=O)CSc2nc3cccnc3n2C)CC1	none
COc1ccc2cc(CN(Cc3cccnc3)S(=O)(=O)c3ccccc3)c(=O)[nH]c2c1	M1 antag -2.4 | M1 antag conf inactive | mGluR4 antag inactive
CCc1[nH]nc2c1C(c1ccncc1)C(C#N)=C(N)O2 (stereo not drawn)	none
COc1ccc(CCNc2oc(-c3ccc(OC)c(OC)c3)nc2C#N)cc1	none
CC1(C)Cc2c(sc3c2C(=O)N(c2ccccc2)C2=NCCN23)CS1	none (no result: D1 allo mod, Jurkat tox 60K, M1 antag, M1 ag, HEK293 NFkB inh)
Cn1cc(C[C@H](NC(=O)OC(C)(C)C)C(=O)N[C@H](CO)Cc2ccccc2)c2ccccc21	none (no result: D1 allo mod, Jurkat tox 60K, M1 antag, M1 ag, HEK293 NFkB inh)
CCN1CCN(Cc2ccc(NC(=O)Nc3ccccc3Cl)cc2)CC1	D1 allo mod -3.3, M1 antag -3 | M1 antag conf inactive | mGluR4 antag inactive
Cn1c(=O)[nH]c(=O)c2c1nc(SCCN1CCCCC1)n2CCCc1ccccc1	M1 antag -3.8 | M1 antag conf inactive | mGluR4 antag inactive
Cc1cc2cc(CNC(=O)C3CC3)ccc2n1C	none
O=C(COc1ccc2ccccc2c1CN1CCOCC1)N1CCc2ccccc21	M1 antag -2.1 | M1 antag conf 336 | mGluR4 antag inactive
O=C(CCSc1nc(-c2ccco2)cc(C(F)(F)F)n1)N1CCN(c2ccccc2)CC1	M1 antag -3.8 | M1 antag conf inactive | mGluR4 antag inactive
CCCCOc1ccc(CN(C)c2ncnc(N)n2)cc1	none (no result: D1 allo mod, Jurkat tox 60K, HEK293 NFkB inh)
COC(=O)Nc1nc2c(s1)CCCC2	M1 antag -3.1 | M1 antag conf inactive | mGluR4 antag inactive
O=C(c1cccs1)N(Cc1ccco1)c1nc(-c2ccc(F)cc2)cs1	none (no result: D1 allo mod, Jurkat tox 60K, M1 antag, M1 ag, HEK293 NFkB inh)
COc1ccc(C(=O)OCC(=O)Nc2ccc(F)c(F)c2F)cc1OC	none (no result: D1 allo mod, Jurkat tox 60K, M1 antag, M1 ag, HEK293 NFkB inh)
COCCn1c(C23CC4CC(CC(C4)C2)C3)n[nH]c1=S	M1 antag -2.8 | M1 antag conf inactive | mGluR4 antag inactive
COc1cc(NS(=O)(=O)c2ccc(NC(=O)c3ccco3)cc2)nc(OC)n1	M1 antag -2.2 (no result: Jurkat tox 60K) | M1 antag conf inactive | mGluR4 antag inactive
O=C(Cn1c(=O)sc2ccccc21)Nc1ccc(S(=O)(=O)N2CCCCC2)cc1	none
c1ccc(Oc2cccc(NC3=NCCC3)c2)cc1	M1 antag -3.5 | M1 antag conf 393 | mGluR4 antag inactive
CCOC(=O)c1ccc(NC(=O)c2ccc(CN3CCOCC3)cc2)cc1	Jurkat tox 60K 53, M1 antag -7.3 | M1 antag conf 418 | mGluR4 antag inactive
CC1(C)Cc2c(sc3c2C2=NCCN2C=N3)CS1	M1 antag -5.4 (no result: D1 allo mod, Jurkat tox 60K, HEK293 NFkB inh) | M1 antag conf 411 | mGluR4 antag inactive
COC(=O)c1cccc(C23CC4(C2)[C@H](CN(C)[C@@H]4c2ccccc2)C3c2ccccc2)c1 (stereo partly drawn)	none (no result: D1 allo mod, Jurkat tox 60K, M1 antag, M1 ag, HEK293 NFkB inh)
CCOCCCNC(=O)NC12CC3CC(CC(C3)C1)C2	M1 antag -5.1 | M1 antag conf inactive | mGluR4 antag inactive
O=C(NCc1ccc2c(c1)OCO2)c1ccc(CS(=O)(=O)c2ccc(Br)cc2)o1	none
CCOC(=O)/C(C#N)=C1/C=CN(C)C(C)=N1	none
CCSc1nnc(-c2cccc(S(=O)(=O)N(C)C)c2)n1-c1cc(OC)ccc1OC	none
CCC(=O)Nc1cccc(NC(=O)c2ccc3c(c2)OCCO3)c1	M1 antag -2.6 | M1 antag conf inactive | mGluR4 antag inactive
CCOC(=O)c1c(C)c(C(=O)Nc2ccccc2)c(C)n1CC	none (no result: DAT uptake mod)
O=C(CCNC(=O)c1ccc(Br)o1)NCc1ccccn1	M1 antag -7.7 | M1 antag conf inactive | mGluR4 antag 144
O=C(CSc1ccc2c(c1)OCCO2)Nc1ccc(Cl)cn1	M1 antag -3.2 | M1 antag conf inactive | mGluR4 antag inactive
OCc1cn(-c2ccccc2)nc1-c1ccc2c(c1)OCCO2	none
CCCN(CCC)CCCNC(=O)c1cc2c(=O)n(C)c3ccccc3c2n1C	M1 antag -4.4 | M1 antag conf 441 | mGluR4 antag inactive
CCOc1ccccc1N(CC(=O)NC1CCCCC1)S(C)(=O)=O	none (no result: M1 antag, M1 ag)
CCN(CC)CCNC(=O)c1cc2c(-c3ccc(Cl)cc3)nn(C)c2s1	M1 antag -2.9 | M1 antag conf inactive | mGluR4 antag inactive
CCOc1c(C#N)c(C#N)c2nc(C)cc(C)n12	none
CN1CCCC(OC(=O)c2cc(Br)ccc2Cl)C1 (stereo not drawn)	M1 antag -6.6 | M1 antag conf 412 | mGluR4 antag inactive
COc1ccc(CN2CCN(c3ccccn3)CC2)cc1OCc1ccccc1	M1 antag -2.7 | M1 antag conf 573 | mGluR4 antag inactive
Cc1ccc(S(=O)(=O)N2CCOCC2)cc1C(=O)Nc1ccccn1	none
CCOC(=O)c1c(Nc2ccccc2N)cc(C)nc1C	none
COc1ccc(N(C(=O)c2ccn[nH]2)C(C(=O)NC(C)(C)C)c2ccc(F)cc2)cc1 (stereo not drawn)	none (no result: D1 allo mod, Jurkat tox 60K, M1 antag, M1 ag, HEK293 NFkB inh)
Cc1ccccc1N1CCN(Cc2c(C#N)c3ccccc3n2C)CC1	none
COc1ccc(-c2nnc(-c3cccs3)o2)cc1OC	none
CS(=O)(=O)N(CC(=O)O)c1ccc2c(c1)OCO2	M1 antag -4.1 | M1 antag conf inactive | mGluR4 antag inactive
CCCCn1c(SCC(=O)Nc2nnc(CC)s2)nc2ccccc2c1=O	M1 antag -7.8 | M1 antag conf inactive | mGluR4 antag inactive
CCC(C)N(C(=O)CSc1nc(-c2ccccc2)cs1)C1CCS(=O)(=O)C1 (stereo not drawn)	none (no result: D1 allo mod, Jurkat tox 60K, M1 antag, M1 ag, HEK293 NFkB inh)
Cc1cccc(Cn2c(Sc3nc(C)cs3)nc3c2c(=O)[nH]c(=O)n3C)c1	M1 antag -7.1 | M1 antag conf 524 | mGluR4 antag inactive
CC(C)(C)NC(=O)CSc1nnc(CN2CCCCCC2=O)n1-c1ccccn1	none
NCCCCCc1nnc(SC/C=C/c2ccccc2)o1	M1 antag -3.6 | M1 antag conf 450 | mGluR4 antag inactive
